Laboratory results: ChEMBL document CHEMBL5724801, “EUbOPEN Chemogenomics Library - Multiplex” (2024)
Several values for one entry are separate records, joined by “and”; a condition that tells them apart may be missing. Equal entries are not always repeated.

Each compound was assayed on HEK-293T (assay: Multiplex assay against HEK293T). Settings: human, 12 h, 1 µM, compound concentration 1 uM.
Assay type: toxicity, cell-based
In short: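 On a CQ1 microscope at 37°C and 5% CO2, live cells were imaged after compound addition. They had been stained at seeding with Hoechst33342, BioTracker Green Microtubule Cytoskeleton Dye, MitoTracker Red and Annexin V Alexa Fluor 680. CellPathfinder machine-learning gating assigned cells to Hoechst high-intensity objects or normal cells, normal cells to healthy, pyknosed or fragmented nuclei, and pyknosed cells to mitotic or apoptotic. Tubulin, mitochondrial-mass and membrane-permeability phenotypes are per cents of healthy-nucleus cells.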

Q: How did the “Population Apoptotic (%)” value turn out when CCn1c(-c2ccncc2)cc2c1CCNC2=O was run?
A: 15.09% and 7.09%

Q: And the “Population Fragmented Nuclei (%)” value?
A: 1.92% and 1.82%

Q: What about the “Population Hoechst High Intensity Objects (%)” value of the same compound?
A: 0.95% and 0%

Q: And the “Population Membrane Permeable-Phenotype (%)” value?
A: 2.72% and 0%

Q: And the “Population Mitochondria Different-Phenotype (%)” value?
A: 35.37% and 23.81%

Q: And the “Population Mitotic Cells (%)” value?
A: 84.91% and 92.91%

Q: What about the “Population Normal (%)” value of the same compound?
A: 99.05% and 100%

Q: What about the “Population Pyknosed Nuclei (%)” value of the same compound?
A: 50.96% and 85.45%

Q: What about the “Population Tubulin-Different-Phenotype (%)” value of the same compound?
A: 7.48% and 14.29%

Q: What about the “Total Cell Count” value of the same compound?
A: 315 and 165

Q: How did the “Population Apoptotic (%)” value turn out when O=C1NC(NC23CC4CC(CC(C4)C2)C3)=N/C1=C\c1ccc2ncsc2c1 was run?
A: 29.13% and 49.03%

Q: And the “Population Fragmented Nuclei (%)” value?
A: 8.91% and 6.01%

Q: And the “Population Hoechst High Intensity Objects (%)” value?
A: 6.05% and 0.54%

Q: What about the “Population Membrane Permeable-Phenotype (%)” value of the same compound?
A: 1.75% and 0%

Q: What about the “Population Mitochondria Different-Phenotype (%)” value of the same compound?
A: 15.79% and 5.88%

Q: And the “Population Mitotic Cells (%)” value?
A: 70.87% and 50.97%

Q: What about the “Population Normal (%)” value of the same compound?
A: 93.95% and 99.46%

Q: What about the “Population Pyknosed Nuclei (%)” value of the same compound?
A: 62.87% and 84.7%

Q: What about the “Population Tubulin-Different-Phenotype (%)” value of the same compound?
A: 17.54% and 23.53%

Q: And the “Total Cell Count” value?
A: 215 and 184

Same assay, conditions: human, 12 h, 10 µM, compound concentration 10 uM

Q: Which results are given for CCn1c(-c2ccncc2)cc2c1CCNC2=O?
A: Population Apoptotic (%): 15.05% and 13.74%; Population Fragmented Nuclei (%): 0.77% and 4.17%; Population Hoechst High Intensity Objects (%): 0%; Population Membrane Permeable-Phenotype (%): 0% and 14.29%; Population Mitochondria Different-Phenotype (%): 31.51% and 14.29%; Population Mitotic Cells (%): 84.95% and 86.26%; Population Normal (%): 100%; Population Pyknosed Nuclei (%): 71.26% and 90.97%; Population Tubulin-Different-Phenotype (%): 5.48% and 14.29%; Total Cell Count: 261 and 144

Q: Which results are given for O=C1NC(NC23CC4CC(CC(C4)C2)C3)=N/C1=C\c1ccc2ncsc2c1?
A: Population Apoptotic (%): 29.21% and 56.72%; Population Fragmented Nuclei (%): 84.08% and 93.38%; Population Healthy Nuclei (%): 3.91% and 2.86%; Population Hoechst High Intensity Objects (%): 21.42% and 7.86%; Population Membrane Permeable-Phenotype (%): 0%; Population Mitochondria Different-Phenotype (%): 0%; Population Mitotic Cells (%): 70.79% and 43.28%; Population Normal (%): 78.58% and 92.14%; Population Pyknosed Nuclei (%): 12.01% and 3.76%; Population Tubulin-Different-Phenotype (%): 0%; Total Cell Count: 943 and 1934

Same assay, conditions: human, 24 h, 1 µM, compound concentration 1 uM

Q: CCn1c(-c2ccncc2)cc2c1CCNC2=O was tested. Which “Population Apoptotic (%)” value did it give?
A: 31.73% and 15.24%

Q: And the “Population Fragmented Nuclei (%)” value?
A: 2.16% and 2.84%

Q: And the “Population Hoechst High Intensity Objects (%)” value?
A: 0.27% and 0%

Q: And the “Population Membrane Permeable-Phenotype (%)” value?
A: 1.16% and 6.25%

Q: And the “Population Mitochondria Different-Phenotype (%)” value?
A: 23.17% and 18.75%

Q: And the “Population Mitotic Cells (%)” value?
A: 68.27% and 84.76%

Q: What about the “Population Normal (%)” value of the same compound?
A: 99.73% and 100%

Q: What about the “Population Pyknosed Nuclei (%)” value of the same compound?
A: 28.03% and 74.47%

Q: And the “Population Tubulin-Different-Phenotype (%)” value?
A: 32.43% and 18.75%

Q: What about the “Total Cell Count” value of the same compound?
A: 372 and 141

Q: How did the “Population Apoptotic (%)” value turn out when O=C1NC(NC23CC4CC(CC(C4)C2)C3)=N/C1=C\c1ccc2ncsc2c1 was run?
A: 59.35% and 52.46%

Q: And the “Population Fragmented Nuclei (%)” value?
A: 10.75% and 5.21%

Q: What about the “Population Healthy Nuclei (%)” value of the same compound?
A: 23.12% and 8.06%

Q: And the “Population Hoechst High Intensity Objects (%)” value?
A: 4.62% and 0%

Q: And the “Population Membrane Permeable-Phenotype (%)” value?
A: 6.98% and 5.88%

Q: What about the “Population Mitochondria Different-Phenotype (%)” value of the same compound?
A: 4.65% and 0%

Q: What about the “Population Mitotic Cells (%)” value of the same compound?
A: 40.65% and 47.54%

Q: And the “Population Normal (%)” value?
A: 95.38% and 100%

Q: And the “Population Pyknosed Nuclei (%)” value?
A: 66.13% and 86.73%

Q: What about the “Population Tubulin-Different-Phenotype (%)” value of the same compound?
A: 16.28% and 11.76%

Q: And the “Total Cell Count” value?
A: 195 and 211

Same assay, conditions: human, 24 h, 10 µM, compound concentration 10 uM

Q: With CCn1c(-c2ccncc2)cc2c1CCNC2=O as the compound, how does the “Population Apoptotic (%)” value read?
A: 46.45% and 34.13%

Q: What about the “Population Fragmented Nuclei (%)” value of the same compound?
A: 1.6% and 3.57%

Q: What about the “Population Hoechst High Intensity Objects (%)” value of the same compound?
A: 0%

Q: And the “Population Membrane Permeable-Phenotype (%)” value?
A: 0%

Q: What about the “Population Mitochondria Different-Phenotype (%)” value of the same compound?
A: 30.77% and 44.44%

Q: What about the “Population Mitotic Cells (%)” value of the same compound?
A: 53.55% and 65.87%

Q: What about the “Population Normal (%)” value of the same compound?
A: 100%

Q: And the “Population Pyknosed Nuclei (%)” value?
A: 62% and 90%

Q: And the “Total Cell Count” value?
A: 250 and 140

Q: What does the source list for O=C1NC(NC23CC4CC(CC(C4)C2)C3)=N/C1=C\c1ccc2ncsc2c1?
A: Population Apoptotic (%): 30% and 40.21%; Population Fragmented Nuclei (%): 85.18% and 91.28%; Population Healthy Nuclei (%): 4.04% and 1.95%; Population Hoechst High Intensity Objects (%): 21.4% and 9.41%; Population Membrane Permeable-Phenotype (%): 3.33% and 0%; Population Mitochondria Different-Phenotype (%): 0%; Population Mitotic Cells (%): 70% and 59.79%; Population Normal (%): 78.6% and 90.59%; Population Pyknosed Nuclei (%): 10.78% and 6.76%; Population Tubulin-Different-Phenotype (%): 0% and 3.57%; Total Cell Count: 944 and 1583

Same assay, conditions: human, 48 h, 1 µM, compound concentration 1 uM

Q: How did the “Population Apoptotic (%)” value turn out when CCn1c(-c2ccncc2)cc2c1CCNC2=O was run?
A: 33.96% and 24.19%

Q: What about the “Population Fragmented Nuclei (%)” value of the same compound?
A: 5.74% and 0%

Q: What about the “Population Healthy Nuclei (%)” value of the same compound?
A: 80.42% and 45.61%

Q: And the “Population Hoechst High Intensity Objects (%)” value?
A: 0.78% and 0.87%

Q: And the “Population Membrane Permeable-Phenotype (%)” value?
A: 2.6% and 0%

Q: What about the “Population Mitochondria Different-Phenotype (%)” value of the same compound?
A: 61.36% and 40.38%

Q: And the “Population Mitotic Cells (%)” value?
A: 66.04% and 75.81%

Q: What about the “Population Normal (%)” value of the same compound?
A: 99.22% and 99.13%

Q: With O=C1NC(NC23CC4CC(CC(C4)C2)C3)=N/C1=C\c1ccc2ncsc2c1 as the compound, how does the “Population Apoptotic (%)” value read?
A: 47.65% and 48.67%

Q: What about the “Population Fragmented Nuclei (%)” value of the same compound?
A: 14.23% and 10.83%

Q: What about the “Population Healthy Nuclei (%)” value of the same compound?
A: 14.64% and 17.2%

Q: What about the “Population Hoechst High Intensity Objects (%)” value of the same compound?
A: 2.85% and 0.63%

Q: And the “Population Membrane Permeable-Phenotype (%)” value?
A: 0% and 3.7%

Q: What about the “Population Mitochondria Different-Phenotype (%)” value of the same compound?
A: 40% and 33.33%

Q: What about the “Population Mitotic Cells (%)” value of the same compound?
A: 52.35% and 51.33%

Q: And the “Population Normal (%)” value?
A: 97.15% and 99.37%

Q: And the “Population Pyknosed Nuclei (%)” value?
A: 71.13% and 71.97%

Q: And the “Population Tubulin-Different-Phenotype (%)” value?
A: 25.71% and 48.15%

Q: And the “Total Cell Count” value?
A: 246 and 158

Same assay, conditions: human, 48 h, 10 µM, compound concentration 10 uM

Q: What does the source list for CCn1c(-c2ccncc2)cc2c1CCNC2=O?
A: Population Apoptotic (%): 66.43% and 44.74%; Population Fragmented Nuclei (%): 1.61% and 5.88%; Population Hoechst High Intensity Objects (%): 0%; Population Membrane Permeable-Phenotype (%): 0%; Population Mitochondria Different-Phenotype (%): 82.35% and 78.57%; Population Mitotic Cells (%): 33.57% and 55.26%; Population Normal (%): 100%; Population Pyknosed Nuclei (%): 57.43% and 83.82%; Total Cell Count: 249 and 136

Q: Which “Population Apoptotic (%)” value does the source give for O=C1NC(NC23CC4CC(CC(C4)C2)C3)=N/C1=C\c1ccc2ncsc2c1 here?
A: 35.64% and 60.49%

Q: And the “Population Fragmented Nuclei (%)” value?
A: 84.47% and 93.33%

Q: And the “Population Healthy Nuclei (%)” value?
A: 3.18% and 1.42%

Q: And the “Population Hoechst High Intensity Objects (%)” value?
A: 23.26% and 9.23%

Q: What about the “Population Membrane Permeable-Phenotype (%)” value of the same compound?
A: 0%

Q: And the “Population Mitochondria Different-Phenotype (%)” value?
A: 0%

Q: What about the “Population Mitotic Cells (%)” value of the same compound?
A: 64.36% and 39.51%

Q: And the “Population Normal (%)” value?
A: 76.74% and 90.77%

Q: And the “Population Pyknosed Nuclei (%)” value?
A: 12.35% and 5.25%

Q: And the “Population Tubulin-Different-Phenotype (%)” value?
A: 0%

Q: What about the “Total Cell Count” value of the same compound?
A: 1066 and 1701
